We go through 35 molecules from ChEMBL document CHEMBL1142529.

In assay [1] the target is T1, Quinolone resistance protein NorA (Staphylococcus aureus) (UniProt P0A0J7).
T1 sequence (whole entry): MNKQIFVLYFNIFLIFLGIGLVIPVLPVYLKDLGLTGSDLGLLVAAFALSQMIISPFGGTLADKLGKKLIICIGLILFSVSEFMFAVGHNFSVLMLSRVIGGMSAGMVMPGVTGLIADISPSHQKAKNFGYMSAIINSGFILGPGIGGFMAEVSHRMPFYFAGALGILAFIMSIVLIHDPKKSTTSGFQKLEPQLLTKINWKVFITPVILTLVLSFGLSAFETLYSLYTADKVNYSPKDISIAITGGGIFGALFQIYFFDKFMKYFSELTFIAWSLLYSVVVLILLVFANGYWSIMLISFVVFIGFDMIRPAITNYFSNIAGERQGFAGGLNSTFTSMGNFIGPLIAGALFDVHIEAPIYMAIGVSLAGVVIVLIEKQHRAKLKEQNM
Briefly: Inhibition of NorA efflux pump in Staphylococcus aureus 1199 assessed as fold reduction of ciprofloxacin MIC at 25 ug/ml. Summed up:
(§1)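 Broth checkerboard synergy in Mueller–Hinton broth with twofold serial dilutions. Each candidate EPI was run at seven concentrations (100–1.56 µg/mL) against ciprofloxacin at 10 concentrations (16–0.03 µg/mL). Incubation was 18 h at 37 °C, and growth was scored visually. The fold drop in ciprofloxacin MIC was read at the stated EPI concentration.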

Assay [2] addresses T1, Quinolone resistance protein NorA (Staphylococcus aureus). Kind of assay: Inhibition of NorA efflux pump in Staphylococcus aureus 1199B assessed as fold reduction of ciprofloxacin MIC at 6.25 ug/ml. An outline of the steps:
as §1

Assay [3] has the same target. Briefly: Inhibition of NorA efflux pump in Staphylococcus aureus 1199 assessed as fold reduction of ciprofloxacin MIC at 6.25 ug/ml. Summed up:
as §1

For assay [4] the target is unchanged. Kind of assay: Inhibition of NorA efflux pump in Staphylococcus aureus 1199B assessed as fold reduction of ciprofloxacin MIC at 25 ug/ml. An outline of the steps:
as §1

For assay [5] the target is unchanged. Kind of assay: Inhibition of NorA efflux pump in Staphylococcus aureus 1199 assessed as fold reduction of ciprofloxacin MIC at >100 ug/ml. Summed up: as §1
Assay [6] has the same target. Kind of assay: Inhibition of NorA efflux pump in Staphylococcus aureus 1199B assessed as fold reduction of ciprofloxacin MIC at >100 ug/ml.
For assay [7] the target is unchanged. Briefly: Inhibition of NorA efflux pump in Staphylococcus aureus 1199 assessed as fold reduction of ciprofloxacin MIC at 3.12 ug/ml. An outline of the steps: as §1
The target is the same in assay [8]. Kind of assay: Inhibition of NorA efflux pump in Staphylococcus aureus 1199B assessed as fold reduction of ciprofloxacin MIC at 3.12 ug/ml. An outline of the steps:
as §1

Assay [9] has the same target. Kind of assay: Inhibition of NorA efflux pump in Staphylococcus aureus 1199 assessed as fold reduction of ciprofloxacin MIC at 12.5 ug/ml. An outline of the steps: as §1
The target is the same in assay [10]. Briefly: Inhibition of NorA efflux pump in Staphylococcus aureus 1199B assessed as fold reduction of ciprofloxacin MIC at 12.5 ug/ml. Summed up: as §1
For assay [11] the target is unchanged. Briefly: Inhibition of NorA efflux pump in Staphylococcus aureus 1199 assessed as fold reduction of ciprofloxacin MIC at 100 ug/ml. Summed up: as §1
For assay [12] the target is unchanged. Briefly: Inhibition of NorA efflux pump in Staphylococcus aureus 1199B assessed as fold reduction of ciprofloxacin MIC at 100 ug/ml. An outline of the steps: as §1
For assay [13] the target is unchanged. Kind of assay: Inhibition of NorA efflux pump in Staphylococcus aureus 1199 assessed as fold reduction of ciprofloxacin MIC at 1.5 ug/ml. An outline of the steps:
as §1

The target is the same in assay [14]. Kind of assay: Inhibition of NorA efflux pump in Staphylococcus aureus 1199B assessed as fold reduction of ciprofloxacin MIC at 1.5 ug/ml. An outline of the steps: as §1

In the case of `CC(=O)Nc1ccc(NC(=O)/C=C/C=C/c2ccc3c(c2)OCO3)cc1`, the fold change (FC) in [1] is 2; in assay [2], 2; in assay [3], 0; in assay [4], 4.
On to `CC(C)NC(=O)/C=C/C=C/c1ccc2c(c1)OCO2`, for which the fold change (FC) in assay [1] is 0; in assay [4] it was 2.
With `N#Cc1cccc(NC(=O)CCCCc2ccc3c(c2)OCO3)c1`, the fold change (FC) in [5] and in [6] was 0 each time.
In the case of `O=C(/C=C/C=C/c1ccc2c(c1)OCO2)Nc1ccc(C(=O)Nc2ccccc2)cc1`, the fold change (FC) in assay [1] is 0; in assay [7], 0; in assay [8], 2; in [4], 4.
In the case of `CC(=O)Nc1cccc(NC(=O)/C=C/C=C/c2ccc3c(c2)OCO3)c1`, the fold change (FC) is 2 in assay [2], 0 in assay [3], 2 in assay [9] and 4 in [10].
For the molecule `CCCCNC(=O)/C=C/C=C/c1ccc2c(c1)OCO2`, the fold change (FC) in assay [11] and in [12] was 0 each time.
On to `CCN(CC)C(=O)/C=C/C=C/c1ccc2c(c1)OCO2`, for which the fold change (FC) in [1] came to 0; in [4], 2.
In the case of `O=C(/C=C/C=C/c1ccc2c(c1)OCO2)N1CCOCC1`, the fold change (FC) in [5] and in assay [6] was 0 throughout.
Consider `CN1CCN(C(=O)/C=C/C=C/c2ccc3c(c2)OCO3)CC1`, for which the fold change (FC) came out at 0 in [1] and 2 in assay [4].
For `O=C(/C=C/C=C/c1ccc2c(c1)OCO2)Nc1ccc(NC(=O)c2ccccc2)cc1`, the fold change (FC) was determined as 0 in [7] and 2 in assay [8].
For the molecule `O=C(/C=C/C=C/c1ccc2c(c1)OCO2)Nc1ccccc1`, the fold change (FC) in [9] and in [10] was 2 each time.
For `N#CCc1ccccc1NC(=O)/C=C/C=C/c1ccc2c(c1)OCO2`, the fold change (FC) in [5] and in assay [6] was 0 each time.
Take `N#CCc1ccc(NC(=O)/C=C/C=C/c2ccc3c(c2)OCO3)cc1`: the values for the fold change (FC) in assay [1] and in assay [4] were 0 and 2, respectively.
With `O=C(CCCCc1ccc2c(c1)OCO2)Nc1ccc(C(=O)Nc2ccccc2)cc1`, the fold change (FC) in [5] and in assay [6] was 0 in each case.
As to `Cc1ccccc1NC(=O)/C=C/C=C/c1ccc2c(c1)OCO2`, the fold change (FC) in [5] and in assay [6] was 0 in each case.
`CC(C)c1cc2c(c(O)c1O)[C@@]1(C(=O)O)CCCC(C)(C)[C@@H]1CC2`: the fold change (FC) in assay [1] and in [4] was 2 in each case.
On to `NC(=O)c1ccc(NC(=O)/C=C/C=C/c2ccc3c(c2)OCO3)cc1`, for which the results for the fold change (FC) in [1] and in assay [4] were 0 and 2, respectively.
Consider `CC[C@H](CO)NC(=O)/C=C/C=C/c1ccc2c(c1)OCO2`, for which the fold change (FC) in assay [5] and in assay [6] was 0 throughout.
As for `O=C(/C=C/C=C/c1ccc2c(c1)OCO2)Nc1ccc2c(c1)OCO2`, the fold change (FC) in assay [5] and in [6] was 0 throughout.
`O=C(/C=C/C=C/c1ccc2c(c1)OCO2)Nc1ccccc1CO`: the fold change (FC) in assay [1] stood at 0; in [4] it was 2.
For `COC(=O)[C@H]1[C@H]2C[C@@H]3c4[nH]c5cc(OC)ccc5c4CCN3C[C@H]2C[C@@H](OC(=O)c2cc(OC)c(OC)c(OC)c2)[C@@H]1OC`, the fold change (FC) in [1] amounted to 2; in assay [4] it was 4.
Take `O=C(/C=C/C=C/c1ccc2c(c1)OCO2)NCC(O)c1ccccc1` (stereo not given): the figures for the fold change (FC) in assay [9] and in assay [10] were 0 and 2, respectively.
`O=C(/C=C/C=C/c1ccc2c(c1)OCO2)Nc1cccc(CO)c1`: the fold change (FC) was found to be 0 in assay [1] and 2 in assay [4].
`CC(=O)Nc1ccccc1NC(=O)/C=C/C=C/c1ccc2c(c1)OCO2`: the fold change (FC) came out at 2 in [1], 2 in assay [2], 0 in [3] and 4 in [4].
For `CC(C)N(C(=O)/C=C/C=C/c1ccc2c(c1)OCO2)C(C)C`, the fold change (FC) in assay [1] and in assay [4] was 2 throughout.
With `N#Cc1cccc(NC(=O)/C=C/C=C/c2ccc3c(c2)OCO3)c1`, the fold change (FC) in assay [2] stood at 4; in assay [3], 0; in assay [13], 0; in assay [14], 2.
For the molecule `O=C(/C=C/C=C/c1ccc2c(c1)OCO2)Nc1ccc(CO)cc1`, the fold change (FC) was 2 in assay [2] and 0 in [3].
In the case of `N#Cc1ccc(NC(=O)/C=C/C=C/c2ccc3c(c2)OCO3)cc1`, the fold change (FC) in assay [1] is 0; in assay [4] it was 2.
In the case of `CC[C@@H](CO)NC(=O)/C=C/C=C/c1ccc2c(c1)OCO2`, the fold change (FC) is 0 in assay [1] and 2 in assay [4].
Consider `O=C(/C=C/C=C/c1ccc2c(c1)OCO2)Nc1nc2ccccc2s1`, for which the fold change (FC) in assay [2] and in assay [3] was 2 each time.
As to `O=C(/C=C/C=C/c1ccc2c(c1)OCO2)Nc1ccc2ncsc2c1`, the fold change (FC) stood at 0 in assay [7] and 2 in assay [8].
Turning to `CC(C)CNC(=O)/C=C/C=C/c1ccc2c(c1)OCO2`, the fold change (FC) in [1] was found to be 0; in [4] it was 2.
In the case of `COc1ccc(NC(=O)/C=C/C=C/c2ccc3c(c2)OCO3)cc1`, the fold change (FC) in [5] and in assay [6] was 0 each time.
Turning to `CC(C)CNC(=O)CCCCc1ccc2c(c1)OCO2`, the fold change (FC) in [5] and in assay [6] was 0 in each case.
`CCCNC(=O)/C=C/C=C/c1ccc2c(c1)OCO2`: the fold change (FC) in assay [5] and in assay [6] was 0 throughout.
